# LANA-H2A inh: blocks KSHV LANA binding to histone H2A/H2B; inhibition, % (no concentration beside the values); Q9QR71; 320,000 tested, 0.6% active; cell-free LANA-H2A/H2B peptide, fluorescence polarization; in the data active means inhibition mostly above about 10%, no sharp cut-off; inactive means mostly below about 6.7%
# GPR7 antagonist: antagonists of human GPR7 (neuropeptides B/W receptor 1); P48145; GPR7-expressing cells, fluorescence antagonist assay; inhibition, % at 4.4 µM; 290,000 tested, 1.1% active; AID 1861; in the data active means inhibition above about 16%, passing the limit was not always enough;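 further: cells stimulated with the agonist NPW; 0% = agonist with vehicle and 100% = vehicle without agonist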
# TRPN1 ag: agonists of zebrafish TRPN1 channel. HEK293 zebrafish TRPN1-YFP, Fluo-8 calcium fluorescence; 100% = response to 87 µM carbachol. activation, % at 3 µM. 220,000 tested, 0.18% active. AID 1424;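 active means activation above its plate's cutoff, the mean activation of test wells on that plate plus 3 SD, cut at about 19% in these data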;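 further: 0% = DMSO alone and 100% = 87 µM carbachol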
#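 Assay system: Zebrafish TRPN1-YFP in HEK293 cells | Incubation: Dye loading 1 h at 37 °C, then 30 min room temperature | Measured by: Kinetic Fluo-8 fluorescence, ex 470-495, em 515-575 nm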
# TAAR1 ag: agonists of human TAAR1. 360,000 tested, 0.99% active. Q96RJ0. AID 624467. CHO RD-HGA16 TAAR1, Fluo-8 calcium fluorescence; vehicle wells 0%, saturating PEA agonist 100%. activation, % at 3 µM;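 active means activation above the mean activation of all test compounds in the run plus 3 SD, cut at about 38% in these data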
#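 Assay system – CHO-derived RD-HGA16 cells with stable Gα16 and human TAAR1 · Compound dosing – one-point dosing at 3 µM (nominal) · Incubation – 17-24 h seeding, 75 min 37 °C dye, 30 min RT · Measured by – kinetic Fluo-8 calcium fluorescence · Control set – DMSO vehicle as 0%, PEA at EC100 as 100% · Repeats – single well for each compound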
# TRPML3 agonist: human mucolipin-3 channel agonism. Q8TDD5. HEK293 TRPML3-YFP, Fluo-8 calcium fluorescence; 100% = the carbachol control signal. activation, % at 3 µM. 220,000 tested, 0.29% active;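 active means activation above its plate's cutoff, the mean activation of the plate's test wells plus 3 SD, cut at about 12% in these data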;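 further: 0% = DMSO only wells and 100% = carbachol wells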
#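 Material: HEK293 cells stably carrying human TRPML3-YFP; compound dosing: single dose, 3 µM final nominal compound, 0.3% DMSO final; incubation: 1-h 37 °C dye load, 5-s basal, 120-s post-compound reads; technique: Fluo-8 intracellular calcium fluorescence, excitation 470-495 nm, emission 515-575 nm; read-out basis: percent activation from peak-to-basal fluorescence ratio, scaled between DMSO and carbachol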
# TAAR1 antag: human TAAR1 antagonism; CHO RD-HGA16 TAAR1, Fluo-8 calcium fluorescence, antagonist; Q96RJ0; inhibition, % at 3 µM; AID 624466; 360,000 tested, 1.5% active;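 active means inhibition above a per-plate cutoff, the mean inhibition of test compounds on that plate plus 3 SD, cut at about 49% in these data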;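 further: 0% = DMSO plus EC80 beta-PEA response and 100% = DMSO alone without agonist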
#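 Test system: hTAAR1-expressing CHO RD-HGA16 cells, Gα16-coupled; Probe or stimulus: EC80 β-phenethylamine stimulus; Compound dosing: single nominal final test compound concentration of 3 µM; Timing: 140 s kinetic read after compound, 140 s after agonist; Signal: Fluo-8 calcium-sensitive fluorescence; Measure: % inhibition of agonist calcium response; Controls: DMSO and EC80 PEA controls.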
# nonsel antag count: counter-screen for TAAR1 antagonists: nonselective antagonists; inhibition, % at 3 µM; AID 651780; shares compounds with TAAR1 antag; 2,400 tested, 77% active; counterscreen cell line, calcium fluorescence, antagonist mode; in the data active means inhibition above about 22%;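 further: CHO-Ga16 host cells stimulated with ATP at an EC80 level; 0% = agonist EC80 plus vehicle and 100% = vehicle without agonist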
# TAAR1 ant conf: human TAAR1 antagonism, confirmed | shares compounds with TAAR1 antag | TAAR1-expressing cells, fluorescence antagonist read-out | inhibition, % at 3 µM | 2,400 tested, 40% active | AID 651785; in the data active means inhibition above about 49%;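 further: CHO-Ga16 host cells challenged with agonist PEA near its EC80; 0% = agonist at EC80 plus vehicle and 100% = vehicle with no agonist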
# Ga16 ag counter: nonselective Ga16 agonist in TAAR1 antagonist counter-screen; shares compounds with TAAR1 antag; Ga16-expressing cells, calcium fluorescence, agonist counterscreen; activation, % at 3 µM; 2,400 tested, 18% active; AID 651953; in the data active means activation above about 12%;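 further: 0% = vehicle wells and 100% = saturating stimulus response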
# TAAR1 ag count: TAAR1 agonism, antagonist counter-screen; hTAAR1 cell line, fluorescence activation, agonist mode; 2,400 tested, 2% active; activation, % at 3 µM; AID 651955; shares compounds with TAAR1 antag; in the data active means activation above about 37%;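 further: CHO cells stably expressing TAAR1 with calcium dye readout; 0% = DMSO vehicle and 100% = full agonist response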
# An asterisk follows results filed as active; nt = no result shown. Most compounds without a hit are left out; they make up all but 3.4% or so of the library.
SMILES,LANA-H2A inh,GPR7 antagonist,TRPN1 ag,TAAR1 ag,TRPML3 agonist,TAAR1 antag,nonsel antag count,TAAR1 ant conf,Ga16 ag counter,TAAR1 ag count
C[C@H](CO)N1C[C@H](C)[C@@H](CN(C)S(C)(=O)=O)Oc2ccc(NS(=O)(=O)c3ccccc3)cc2C1=O,4,nt,nt,1,nt,11,nt,nt,nt,nt
S=C(Nc1cccc(Cl)c1)N(CCCN1CCCC1)Cc1cccn1Cc1ccc(Cl)cc1,2,11,0,20,0,14,nt,nt,nt,nt
CCN(C[C@H]1N[C@@](CC)(C(=O)OC)[C@H]2C(=O)N(Cc3ccccc3)C(=O)[C@@H]12)C(=O)c1ccccc1,nt,nt,nt,17,nt,50*,25*,43,11,12
Cc1sc(NC(=O)CN2C(=O)NC3(CCCC3)C2=O)nc1-c1ccc(F)cc1,1,nt,nt,7,nt,15,nt,nt,nt,nt
COc1ccccc1N(C)S(=O)(=O)c1ccc(C(=O)Nc2cc(OC)c(OC)c(OC)c2)cc1,nt,nt,nt,14,nt,57*,23*,34,10,7
Cc1ccc(CSc2nnc(SCC(=O)N/N=C/c3c[nH]c4ccccc34)s2)cc1,nt,-14,0,9,0,79*,28*,43,3,3
CC[C@@H](C)[C@@H](C(=O)N1CCN(C(=O)OC(C)(C)C)CC1)n1cc(CCCCNC(=O)OC(C)(C)C)nn1,-3,-24,4,25,2,69*,42*,61*,13*,13
C=CCC[C@H](Cc1ccc(F)cc1)C(=O)OC[C@H](Cc1c[nH]c2ccccc12)NC(=O)[C@@H](CC=C)CC(=O)N(CCO)Cc1ccccc1,2,nt,nt,6,nt,18,nt,nt,nt,nt
C[C@H](NC(=O)c1nc[nH]c1C(=O)NCc1ccc(CNC(=O)OC(C)(C)C)cc1)c1ccccc1,3,nt,nt,36,nt,68*,38*,42,10,17
COc1ccc(CNC(=O)COC(=O)c2ccc(Br)o2)cc1,2,nt,nt,4,nt,-25,nt,nt,nt,nt
O=C(COC(=O)c1cccnc1Cl)Nc1ccc(N2CCOCC2)cc1,nt,nt,nt,5,nt,-18,nt,nt,nt,nt
CCOc1ccc2[nH]c(=O)c(CN(Cc3cccs3)Cc3nnnn3C(C)(C)CC)cc2c1,0,-9,0,12,0,55*,13,37,5,14
CC(C)(C)OC(=O)N1CCC(NC(=O)c2nc[nH]c2C(=O)NCC(=O)OCc2ccccc2)CC1,-2,8,nt,25,nt,70*,31*,59*,11,14
O=C(Nc1ccccc1Cl)c1ccc2c(=O)n3c(nc2c1)CCC3,-6,nt,nt,14,nt,-3,nt,nt,nt,nt
CC(C)(C)S(=O)(=O)N1C[C@@H]2C(=C(CCO)C[C@@H]3C(=O)N(c4ccccc4)C(=O)[C@@H]32)[C@H]1CCO,nt,nt,nt,6,nt,7,nt,nt,nt,nt
O=C(Nc1cccc(-c2nnc(-c3ccccc3)o2)c1)c1ccco1,7,nt,nt,12,nt,50*,29*,44,7,13
O=C1C2C(c3ccccc3)(C(=O)N1c1ccc(Cl)cc1)C2(c1ccccc1)c1ccccc1 (centres undefined),-7,-6,3,3,2,62*,16,35,4,13
O=C(O)C1C2C=CC(C2)C1C(=O)NCc1cccc(Cl)c1 (centres undefined),-3,-13,nt,24,nt,-6,nt,nt,nt,nt
Cc1nn2c(C)c(C(=O)Nc3ccccc3)cnc2c1C#N,-3,-3,2,13,2,53*,20,35,9,8
Cc1cccc(NC(=O)c2cccc(N3C(=O)C4C5C=CC(C6CC56)C4C3=O)c2)c1 (centres undefined),-6,-13,nt,8,nt,58*,35*,38,10,7

# From PubChem
